Test results as given in ChEMBL document CHEMBL1135457 (J Med Chem, 2002).

Legend:
[1] = target: T1, Androgen receptor (Homo sapiens, UniProt P10275); experiment: Displacement of [3H]DHT from human Androgen receptor
T1 sequence (P10275 whole entry): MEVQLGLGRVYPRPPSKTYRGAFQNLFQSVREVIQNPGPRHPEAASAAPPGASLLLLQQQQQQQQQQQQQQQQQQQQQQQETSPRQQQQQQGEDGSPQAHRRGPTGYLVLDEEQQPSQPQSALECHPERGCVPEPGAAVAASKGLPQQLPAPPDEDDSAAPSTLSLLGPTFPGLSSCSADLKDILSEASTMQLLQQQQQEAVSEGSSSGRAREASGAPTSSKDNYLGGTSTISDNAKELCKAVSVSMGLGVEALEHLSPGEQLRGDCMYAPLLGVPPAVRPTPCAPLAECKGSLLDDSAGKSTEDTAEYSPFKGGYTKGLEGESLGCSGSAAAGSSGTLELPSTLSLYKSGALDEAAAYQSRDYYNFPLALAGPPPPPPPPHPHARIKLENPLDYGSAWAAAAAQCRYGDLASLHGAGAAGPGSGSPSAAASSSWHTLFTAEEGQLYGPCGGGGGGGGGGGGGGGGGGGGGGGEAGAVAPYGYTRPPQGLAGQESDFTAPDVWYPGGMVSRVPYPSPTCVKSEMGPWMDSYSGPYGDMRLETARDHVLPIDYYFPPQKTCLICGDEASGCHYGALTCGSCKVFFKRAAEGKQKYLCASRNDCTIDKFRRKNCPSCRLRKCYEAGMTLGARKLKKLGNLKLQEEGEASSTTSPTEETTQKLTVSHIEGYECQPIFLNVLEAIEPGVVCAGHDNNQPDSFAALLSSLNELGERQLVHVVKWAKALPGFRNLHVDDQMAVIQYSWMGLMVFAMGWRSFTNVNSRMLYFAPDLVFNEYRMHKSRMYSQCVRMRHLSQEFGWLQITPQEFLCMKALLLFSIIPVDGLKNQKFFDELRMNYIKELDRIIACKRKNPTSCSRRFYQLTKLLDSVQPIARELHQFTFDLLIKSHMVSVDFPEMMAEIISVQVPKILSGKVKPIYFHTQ
Method in brief: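 Whole-cell extract of Sf9 cells infected with baculovirus expressing human AR (MOI 2, harvested 48 h), sonicated in pH 7.2 HEPES/molybdate/glycerol buffer. Extract bound to hydroxylapatite with 1 nM [3H]DHT and compound (0.01 nM–30 μM) in triplicate, 1 h, 4 °C. Nonspecific binding from 10 μM unlabeled DHT. Filtration, scintillation counting, sigmoidal IC50, Cheng–Prusoff Ki (Kd 0.4 nM).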

[2] = target: T2, Glucocorticoid receptor (Homo sapiens) (UniProt P04150)
T2 sequence (whole entry): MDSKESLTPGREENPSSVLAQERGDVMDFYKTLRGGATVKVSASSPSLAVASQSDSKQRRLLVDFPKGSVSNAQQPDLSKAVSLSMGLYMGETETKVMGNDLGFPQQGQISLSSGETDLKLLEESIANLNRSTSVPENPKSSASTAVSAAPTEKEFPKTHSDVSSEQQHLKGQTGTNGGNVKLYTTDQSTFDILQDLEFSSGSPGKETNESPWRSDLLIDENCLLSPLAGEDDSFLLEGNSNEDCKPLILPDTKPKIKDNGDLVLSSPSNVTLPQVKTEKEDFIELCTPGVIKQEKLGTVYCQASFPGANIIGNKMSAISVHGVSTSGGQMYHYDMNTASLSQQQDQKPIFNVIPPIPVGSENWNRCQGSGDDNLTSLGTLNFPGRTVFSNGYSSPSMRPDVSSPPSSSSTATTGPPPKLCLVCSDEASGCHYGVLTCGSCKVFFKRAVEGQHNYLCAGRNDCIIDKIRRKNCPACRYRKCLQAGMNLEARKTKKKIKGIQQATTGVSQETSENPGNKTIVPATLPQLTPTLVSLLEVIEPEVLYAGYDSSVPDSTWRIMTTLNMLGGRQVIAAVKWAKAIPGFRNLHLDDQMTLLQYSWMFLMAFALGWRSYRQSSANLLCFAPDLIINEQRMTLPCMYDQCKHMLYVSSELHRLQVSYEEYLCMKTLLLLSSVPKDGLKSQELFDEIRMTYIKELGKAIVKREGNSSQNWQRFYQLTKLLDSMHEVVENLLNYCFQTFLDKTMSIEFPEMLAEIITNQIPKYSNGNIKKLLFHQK

[3] = target: T3, Progesterone receptor (Homo sapiens) (UniProt P06401)
T3 sequence (whole entry): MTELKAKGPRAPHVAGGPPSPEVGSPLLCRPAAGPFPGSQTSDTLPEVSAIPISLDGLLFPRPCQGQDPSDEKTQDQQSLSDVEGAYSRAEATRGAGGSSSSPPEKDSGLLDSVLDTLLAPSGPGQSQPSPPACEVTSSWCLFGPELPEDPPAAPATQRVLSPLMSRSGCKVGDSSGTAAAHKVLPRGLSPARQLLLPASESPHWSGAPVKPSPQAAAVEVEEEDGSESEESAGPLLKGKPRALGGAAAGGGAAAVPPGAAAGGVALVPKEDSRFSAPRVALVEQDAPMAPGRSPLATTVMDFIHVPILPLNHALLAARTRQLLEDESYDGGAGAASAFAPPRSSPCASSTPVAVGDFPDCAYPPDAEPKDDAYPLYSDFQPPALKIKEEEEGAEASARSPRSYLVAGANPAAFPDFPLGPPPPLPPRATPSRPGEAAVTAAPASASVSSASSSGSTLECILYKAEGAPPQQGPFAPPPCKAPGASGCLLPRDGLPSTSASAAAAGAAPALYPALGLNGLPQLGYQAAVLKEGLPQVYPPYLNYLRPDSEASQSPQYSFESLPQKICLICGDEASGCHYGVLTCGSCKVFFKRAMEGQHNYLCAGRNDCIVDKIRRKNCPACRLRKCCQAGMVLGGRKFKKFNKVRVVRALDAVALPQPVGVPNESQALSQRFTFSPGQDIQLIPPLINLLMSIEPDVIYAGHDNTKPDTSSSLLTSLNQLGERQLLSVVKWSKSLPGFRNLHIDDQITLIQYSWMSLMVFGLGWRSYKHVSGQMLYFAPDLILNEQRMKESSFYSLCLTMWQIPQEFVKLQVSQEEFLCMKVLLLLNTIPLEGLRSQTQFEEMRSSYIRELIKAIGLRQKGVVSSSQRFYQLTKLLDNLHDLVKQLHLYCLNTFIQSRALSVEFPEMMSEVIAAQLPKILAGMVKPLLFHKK

| Ki [1] [nM] | Kif [2] [nM] | Structure (SMILES) | Kif [3] [nM] |
| --- | --- | --- | --- |
| 650 | 10 | CC#C[C@@]1(O)CC[C@@]2(Cc3ccccc3)c3ccc(O)cc3CC[C@@H]2C1 | – |
| – | – | Oc1ccc2c(c1)CC[C@@H]1C[C@@](O)(C#CCl)CC[C@@]21Cc1ccccc1 | > 1000 |
